A selection: hits, their analogues and other compounds. The true share with any hit is near 5.9%.
Pf Dd2 growth: P. falciparum Dd2 growth inhibition | SYBR Green, 72 h; hits give low values | activity change, % at 10 µM | 94,000 compounds, 2.3% hits | AID 1159554; in the data active = activity change below about -80%; inconclusive = no clear call, values can overlap the other calls
IDH1 R132H inh: blocks human IDH1 R132H reductase activity | AID 624101 | inhibition, % at 10 µM | diaphorase/resazurin fluorescence, 60 min | 70,000 compounds, 0.18% hits | O75874; in the data active = inhibition above about 34%; inconclusive = no clear call, values can overlap the other calls; inactive = below about 11%;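 note: 0% = DMSO and 100% = no enzyme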
Target sequence (O75874 whole entry R132H): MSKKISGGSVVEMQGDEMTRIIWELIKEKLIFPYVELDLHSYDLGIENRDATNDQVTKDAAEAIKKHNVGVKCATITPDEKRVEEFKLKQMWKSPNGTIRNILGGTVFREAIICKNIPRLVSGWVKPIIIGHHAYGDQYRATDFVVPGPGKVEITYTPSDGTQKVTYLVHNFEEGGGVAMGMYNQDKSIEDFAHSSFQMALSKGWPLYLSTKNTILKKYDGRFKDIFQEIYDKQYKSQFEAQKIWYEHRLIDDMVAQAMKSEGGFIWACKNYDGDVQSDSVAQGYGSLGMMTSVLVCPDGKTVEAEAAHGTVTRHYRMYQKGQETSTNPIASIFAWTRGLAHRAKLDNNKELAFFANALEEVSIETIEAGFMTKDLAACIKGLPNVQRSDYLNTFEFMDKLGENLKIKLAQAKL
KDM4C inh: KDM4C (human) demethylase inhibition. Q9H3R0. GST-KDM4C 2-372, H3K9me3 peptide, LANCE TR-FRET. inhibition, % at 12.5 µM. 96,000 compounds, 0.15% hits;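 active = mean replicate inhibition above about 25%, with at least 55% of replicates also reaching it, limit read from the data, passing the limit was not always enough; inconclusive = only one of those two conditions met; inactive = neither condition met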
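Test system – GST-tagged GASC-1 (JMJD2C) catalytic fragment, aa 2-372 · Medium – HEPES buffer, pH 7.5, plus ascorbate · Reagent – H3K9me3 peptide with Fe(II)/2OG · Compound – one test concentration per compound · Timing – 30 min reaction, 60 min detection, RT · Technique – TR-FRET with Eu antibody and ULight streptavidin, EDTA stop · Read-out basis – inhibition from TR-FRET ratio decrease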
T cruzi growth-1: blocks T. cruzi growth in NIH3T3 culture; T. cruzi beta-gal in NIH3T3, GalScreen luminescence, 90 h; inhibition, % at 8.34 µM; 77,000 compounds, 5.9% hits;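 active = mean inhibition above about 93%, with at least 55% of replicates each passing it, limit read from the data, passing the limit was not always enough; inconclusive = only one of those two conditions holds; inactive = neither condition holds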
T cruzi growth-2: Trypanosoma cruzi proliferation inhibition. shares compounds with T cruzi growth-1. T. cruzi beta-gal in NIH3T3, GalScreen luminescence, 90 h. inhibition, % at 8.35 µM. 5,600 compounds, 72% hits;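 active = mean replicate inhibition above about 95% and at least 55% of replicates individually reaching it, limit read from the data; inconclusive = only one of the two criteria is met; inactive = neither criterion is met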
T cruzi growth-3: blocks T. cruzi growth in NIH3T3 host cells. T. cruzi beta-gal in NIH3T3, GalScreen luminescence, 90 h. shares compounds with T cruzi growth-1. inhibition, % at 2.09 µM. 5,600 compounds, 21% hits. AID 651740;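 active = mean inhibition above about 95%, with at least 55% of replicates also reaching it, limit read from the data; inconclusive = meets just one of the two conditions; inactive = meets neither condition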;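 note: plate controls were neutral control median for no effect and positive control median for full effect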
3T3 cytotox: kills mouse NIH/3T3 fibroblasts | shares compounds with T cruzi growth-1 | AID 651742 | NIH/3T3 viability, CellTiter-Glo ATP luminescence, 90 h | 5,600 compounds, 14% hits | cytotoxicity (signal decrease), % at 8.35 µM;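 active = mean signal decrease across replicates above about 35% based on untreated-well scatter, with enough replicates individually passing, limit read from the data; inconclusive = no rule stated though some were filed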;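 note: 0% = median of neutral control wells and 100% = median of positive control wells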
3T3 cytotox 2: kills mouse NIH/3T3 fibroblasts; AID 651744; 5,600 compounds, 56% hits; shares compounds with T cruzi growth-1; inhibition, % at 24.9 µM; NIH/3T3 viability, CellTiter-Glo ATP luminescence, 90 h;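 active = mean loss of cell viability signal at or above a set limit, and enough replicates individually reaching it; inconclusive = meets only the mean limit or only the replicate share; inactive = meets neither condition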;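 note: 0% = median of neutral control wells and 100% = median of positive control wells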
An asterisk follows results filed as active; ? = inconclusive; nt = no result shown; + = active, no number.

SMILES	Pf Dd2 growth	IDH1 R132H inh	KDM4C inh	T cruzi growth-1	T cruzi growth-2	T cruzi growth-3	3T3 cytotox	3T3 cytotox 2
N#C[C@@H]1[C@H](c2ccc(C#CC3CCCCC3)cc2)[C@H](CO)N1S(=O)(=O)c1ccccc1	-71	nt	-1	80	nt	nt	nt	nt
COc1ccc(NC(=O)Nc2ccc3c(c2)C(=O)N([C@@H](C)CO)C[C@@H](C)[C@H](CN(C)C(=O)Nc2ccc(C(F)(F)F)cc2)OCCCC[C@H](C)O3)cc1	-11	nt	1	?	103*	100*	4	19
C[C@@H]1CCCCO[C@H](CN(C)Cc2ccc3c(c2)OCO3)[C@H](C)CN([C@H](C)CO)C(=O)c2cc(NC(=O)Nc3ccc(F)cc3)ccc2O1	-74	nt	-4	96*	103*	59	21	104*
O=C(NC1CCCC1)N1CCCCN2[C@@H](CO)[C@@H](c3ccc(-c4ccncc4)cc3)[C@@H]2C1	8	nt	0	105*	97*	42	11	-9
COc1cc(O)c2c(c1)O[C@H](c1ccc(O)c(O)c1)[C@@H](O)C2=O	nt	-1	nt	nt	nt	nt	nt	nt
C[C@@H]1CN([C@H](C)CO)S(=O)(=O)c2ccc(-c3ccncc3)cc2O[C@H]1CN(C)C(=O)C1CCC1	-2	nt	1	103*	89	29	18	42*
CC(C)C#Cc1ccc([C@H]2[C@@H](CO)N3CCCCN(C(=O)c4ccc5c(c4)OCO5)C[C@@H]23)cc1	-1	nt	-2	99*	110*	106*	68*	50*
C[C@H](CO)N1C[C@H](C)[C@H](CN(C)C(=O)C2CC2)OCc2ccccc2-c2c(n(C)c3ccccc23)C1=O	-22	-4	2	?	70	19	3	38*
Cn1cnc(CCNC(=O)C[C@H]2CC[C@@H]3[C@H](COC[C@@H](O)CN3C(=O)Nc3ccc(C(F)(F)F)cc3)O2)c1	-44	nt	0	114*	100*	34	31	22
O=C(Nc1cc(C(F)(F)F)ccc1Cl)C(Cc1ccccc1)N1C(=O)C2C3C=CC(C4CC34)C2C1=O (stereo not given)	nt	0	nt	nt	nt	nt	nt	nt
CC(=O)N(C)C[C@H]1Oc2cc(C#Cc3ccccn3)ccc2S(=O)(=O)N([C@H](C)CO)C[C@@H]1C	24	0	8	-5	nt	nt	nt	nt
C[C@H]1CCCCO[C@H](CN(C)C(=O)Nc2cccc3ccccc23)[C@@H](C)CN([C@@H](C)CO)C(=O)c2cc(NC(=O)Cc3ccccc3)ccc2O1	-84*	2	-3	97*	104*	118*	22	24*
CCOC(=O)c1c(NC(=O)Cn2c(=O)oc3ccccc32)sc(C(C)=O)c1C	nt	0	nt	nt	nt	nt	nt	nt
CN1C[C@@H](O)COC[C@H]2O[C@@H](CC(=O)N3CCN(c4ccccc4)CC3)CC[C@@H]21	-20	nt	-1	21	nt	nt	nt	nt
C[C@H]1CN([C@@H](C)CO)C(=O)c2cc(NS(=O)(=O)c3cccs3)ccc2O[C@H]1CN(C)Cc1ccc(C(=O)Nc2ccccc2N)cc1	-49	nt	1	nt	nt	nt	nt	nt
COc1ccc(S(=O)(=O)Nc2ccc3c(c2)C(=O)N([C@H](C)CO)C[C@@H](C)[C@@H](CN(C)S(=O)(=O)c2cccs2)OCCCC[C@H](C)O3)cc1	-68	-12	0	100*	90	15	-23	-17
O=C(C[C@@H]1C[C@@H]2c3cc(NC(=O)c4ccc5c(c4)OCO5)ccc3O[C@@H]2[C@@H](CO)O1)NCc1cc(F)ccc1F	-7	-2	0	99*	68	15	6	-2
N#Cc1ccc(/C=C/C(=O)NCc2ccccc2)cc1	nt	0	nt	nt	nt	nt	nt	nt
CCCC#Cc1ccc2c(c1)O[C@H](CN(C)Cc1cncnc1)[C@@H](C)CN([C@@H](C)CO)S2(=O)=O	-40	24	39*	?	107*	101*	?	99*
COc1ccccc1-c1ccc2c(c1)O[C@H](CN(C)C)[C@@H](C)CN([C@@H](C)CO)S2(=O)=O	-7	0	-1	106*	98*	36	13	46*
C[C@H](CO)N1C[C@H](C)[C@H](CN(C)S(=O)(=O)c2ccccc2F)Oc2cc(-c3ccncc3)ccc2S1(=O)=O	-36	0	1	nt	nt	nt	nt	nt
C[C@H](CO)N1C[C@H](C)[C@@H](CN(C)CC2CCCCC2)OCCCC[C@H](C)Oc2ccc(NC(=O)Nc3ccc(C(F)(F)F)cc3)cc2C1=O	-41	nt	-2	84	nt	nt	nt	nt
C[C@@H]1CN([C@@H](C)CO)C(=O)c2cccc(NC(=O)C3CC3)c2O[C@H]1CN(C)Cc1ccc(C(=O)Nc2ccccc2N)cc1	-54	1	-1	99*	106*	94	-9	6
O=C(CSc1nnc(-c2ccncc2)n1-c1ccc(F)cc1)c1ccccc1	nt	8	nt	nt	nt	nt	nt	nt
C[C@@H]1CN([C@@H](C)CO)C(=O)c2cc(NS(=O)(=O)c3ccc(F)cc3)ccc2O[C@@H](C)CCCCO[C@@H]1CN(C)S(=O)(=O)c1ccc(Cl)cc1	-76	0	1	?	106*	103*	-23	?
SMILES	Pf Dd2 growth	IDH1 R132H inh	KDM4C inh	T cruzi growth-1	T cruzi growth-2	T cruzi growth-3	3T3 cytotox	3T3 cytotox 2
C[C@@H]1CN([C@H](C)CO)S(=O)(=O)c2ccc(C#CCN(C)C)cc2O[C@H]1CN(C)Cc1ccc(F)cc1	-70	-4	15	115*	?	91	57*	107*
C[C@H]1CN([C@@H](C)CO)C(=O)c2cc(Br)cnc2O[C@@H]1CN(C)C(=O)Nc1ccc(C(F)(F)F)cc1	-9	nt	0	102*	108*	59	-10	54*
Cc1ccccc1NC(=O)C1CC=CCC1C(=O)O (stereo not given)	nt	0	nt	nt	nt	nt	nt	nt
COc1cccc2cc(C(=O)C3C(=O)C(=O)N(Cc4ccco4)C3c3ccc(F)cc3)oc12 (stereo not given)	nt	0	nt	nt	nt	nt	nt	nt
CCCC#Cc1ccc([C@@H]2[C@H](CO)N3CCCCN(C(=O)c4ccc5c(c4)OCO5)C[C@@H]23)cc1	-24	nt	-2	?	106*	38	30	103*
CCOc1ccc(C(=O)c2oc3ccccc3c2NC(=O)c2cc(OC)c(OC)c(OC)c2)cc1	nt	0	nt	nt	nt	nt	nt	nt
CCn1c(SCc2cccc(OC)c2)nnc1-c1cccnc1	nt	0	nt	nt	nt	nt	nt	nt
COc1ccc(-c2ccc3c(c2)[C@@H]2[C@@H](CCN2C(=O)c2ccncc2)[C@@H](CO)N3C)cc1	0	nt	1	98*	101*	84	9	15
Cc1ccc(-c2ccc3c(c2)O[C@H](CN(C)C(=O)NC(C)C)[C@H](C)CN([C@H](C)CO)S3(=O)=O)cc1	20	0	2	32	nt	nt	nt	nt

High-throughput results deposited in PubChem BioAssay by Broad Institute.
